According to ChEMBL document CHEMBL3044720, “Phytotoxic Eremophilanes from Ligularia macrophylla” (J Agric Food Chem, 2007):
The source made the active and inactive calls. No cut-off for these calls is given here.

Key:
Coptotermes formosanus [1] = experiment: Antitermite activity against greater than third-instar stage of Coptotermes formosanus workers/1 soldier in compound-pretreated filter paper assessed as mortality at 0.5% at 26 degC after 1 day (reference value: 0%); type: functional
Summary of the method: (§1)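 Test material in acetone (100 µL) was blotted onto 2.5 cm filter paper discs, dried several hours, then moistened with 100 µL water. Each dish held 20 workers (third instar or greater) and two soldiers. Dishes were kept at ca. 100% RH and 26 °C, with water-only controls. Four replicates came from different colonies. Mortality was scored daily for 3 weeks, reported as mean and SD, and compared by ANOVA with Fisher LSD (P < 0.05).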

Lemna aequinoctialis [2] = experiment: Phytotoxic activity against three-frond Lemna paucicostata colonies assessed as growth inhibition at 100 uM after 4 days; type: functional, organism-based
Summary of the method: (§2)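 Hoagland medium at pH 5.5 was filter-sterilized, with compound added in acetone or EtOH (1% final); tested range 100 to 0.1 µM. Two three-frond colonies from 4–5-day-old stock cultures were placed per well. Total frond area was imaged on days 0–4, and % increase was taken relative to day 0. IC50 came from a four-parameter logistic fit in R drc.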

Agrostis stolonifera [3] = experiment: Phytotoxic activity against Agrostis stolonifera seeds assessed as inhibition of germination at 10 uM at 26 degC measured 12 days post-drug dose; type: functional, organism-based
Summary of the method: (§3)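 Each well held 5 mg lettuce or 10 mg bentgrass seed plus 250 µL of compound in water with 3% acetone final; acetone/water controls were included. Sealed plates were kept at 26 °C under continuous light (173 µmol/m²/s). Germination was rated visually on a 0–5 scale (0 = no effect, 5 = no germination/growth) against controls, after 7 days for lettuce and 12 days for bentgrass.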

Coptotermes formosanus [4] = experiment: Antitermite activity against greater than third-instar stage of Coptotermes formosanus workers/1 soldier in compound-pretreated filter paper assessed as mortality at 0.5% at 26 degC after 21 days (reference value: 3.8 +/-4.8%); type: functional; summary of the method: as §1
Lactuca sativa [5] = experiment: Phytotoxic activity against Lactuca sativa (lettuce) seeds assessed as inhibition of germination at 10 uM at 26 degC measured 7 days post-drug dose; type: functional, organism-based; summary of the method: as §3
Coptotermes formosanus [6] = experiment: Antitermite activity against greater than third-instar stage of Coptotermes formosanus workers/1 soldier in compound-pretreated filter paper assessed as filter paper consumption at 0.5% at 26 degC after 21 days (reference value: 41.4 +/-5.6 mg); type: functional
Coptotermes formosanus [7] = experiment: Antitermite activity against greater than third-instar stage of Coptotermes formosanus workers/1 soldier in compound-pretreated filter paper assessed as mortality at 0.5% at 26 degC after 6 days (reference value: 2.5 +/-5%); type: functional; summary of the method: as §1
Coptotermes formosanus [8] = experiment: Antitermite activity against greater than third-instar stage of Coptotermes formosanus workers/1 soldier in compound-pretreated filter paper assessed as mortality at 0.5% at 26 degC after 13 days (reference value: 3.8 +/-4.8%); type: functional; summary of the method: as §1
Agrostis stolonifera [9] = experiment: Phytotoxic activity against Agrostis stolonifera seeds assessed as inhibition of germination at 1 uM at 26 degC measured 12 days post-drug dose; type: functional, organism-based; summary of the method: as §3
Agrostis stolonifera [10] = experiment: Phytotoxic activity against Agrostis stolonifera seeds assessed as inhibition of germination at 100 uM at 26 degC measured 12 days post-drug dose; type: functional, organism-based; summary of the method: as §3
Lactuca sativa [11] = experiment: Phytotoxic activity against Lactuca sativa (lettuce) seeds assessed as inhibition of germination at 100 uM at 26 degC measured 7 days post-drug dose; type: functional, organism-based; summary of the method: as §3
Lactuca sativa [12] = experiment: Phytotoxic activity against Lactuca sativa (lettuce) seeds assessed as inhibition of germination at 1 uM at 26 degC measured 7 days post-drug dose; type: functional, organism-based; summary of the method: as §3
Lemna aequinoctialis [13] = experiment: Phytotoxic activity against three-frond Lemna paucicostata colonies assessed as growth inhibition after 4 days; type: functional, organism-based; conditions: 96 h; summary of the method: as §2
Allium cepa [14] = experiment: Inhibition of mitotic cell division in Allium cepa cv. Evergreen (onion) root tips assessed as cell count at prophase stage of cell cycle at 100 to 300 uM at 24 degC; type: functional, organism-based
Cucumis sativus [15] = experiment: Inhibition of photosynthetic electron transport rate in Cucumis sativa Straight Eight (cucumber) cotyledons assessed as chlorophyll fluorescence at 100 uM at 22 degC measured at 2 to 24 hr post-drug treatment under constant light by fluorometer analysis; type: functional, organism-based
Summary of the method: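 8 mm cotyledon discs were cut from 6-day-old cucumber 'Straight Eight'. Variable chlorophyll fluorescence was read with a pulse-modulated fluorometer before treatment, then at 2, 4, 8 and 24 h. Discs sat in 1 mL 0.1% Tween 20 with 100 µM compound, 0.1% acetone solvent control or 10 µM atrazine, at 22 °C under continuous light; triplicate.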

Cucumis sativus [16] = experiment: Induction of cell membrane integrity disruption in Cucumis sativus (cucumber) cotyledons assessed as electrolyte leakage at 25 degC by conductivity meter analysis; type: functional
Summary of the method: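 Twenty-five 4 mm cucumber cotyledon discs (~50 mg fresh weight) were bathed in 5 mL of 2% sucrose, 1 mM MES pH 6.5, with 1% (v/v) acetone final in controls and treatments. Incubation was at 25 °C in darkness. Leakage into the bathing medium was followed over time by conductivity; six replicates per treatment.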

Allium cepa [17] = experiment: Inhibition of mitotic cell division in Allium cepa cv. Evergreen (onion) root tips assessed as cell count at anaphase stage of cell cycle at 100 to 300 uM at 24 degC; type: functional, organism-based
Allium cepa [18] = experiment: Inhibition of mitotic cell division in Allium cepa cv. Evergreen (onion) root tips assessed as cell count at metaphase stage of cell cycle at 100 to 300 uM at 24 degC; type: functional, organism-based
Allium cepa [19] = experiment: Inhibition of mitotic cell division in Allium cepa cv. Evergreen (onion) root tips assessed as cell count at telophase stage of cell cycle at 100 to 300 uM at 24 degC; type: functional, organism-based
Agrostis stolonifera [20] = experiment: Phytotoxic activity against Agrostis stolonifera seeds assessed as inhibition of germination at 1000 uM at 26 degC measured 12 days post-drug dose; type: functional, organism-based; summary of the method: as §3
Colletotrichum fragariae = experiment: Antifungal activity against Colletotrichum fragariae assessed as growth inhibition at 10 ug after 4-5 days by direct bioautography; type: functional, organism-based
Summary of the method: (§4)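 Direct TLC bioautography against strawberry-anthracnose Colletotrichum isolates grown on PDA at 24 ± 2 °C under a 12 h photoperiod. Conidia were harvested from 7–10-day cultures and filtered. Developed plates carrying 10 µg/spot were sprayed with 10^5 spores/mL and held in a moisture chamber for 4 days at 26 °C with a 12 h photoperiod. Zone diameters were measured 4–5 days after treatment.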

Colletotrichum acutatum = experiment: Antifungal activity against Colletotrichum acutatum assessed as diameter of growth inhibitory zone at 10 ug after 4-5 days by direct bioautography; type: functional; summary of the method: as §4
Lactuca sativa [21] = experiment: Phytotoxic activity against Lactuca sativa (lettuce) seeds assessed as inhibition of germination at 1000 uM at 26 degC measured 7 days post-drug dose; type: functional, organism-based; summary of the method: as §3
[22] = system: Colletotrichum gloeosporioides; experiment: Antifungal activity against Colletotrichum gloeosporioides assessed as growth inhibition at 10 ug after 4-5 days by direct bioautography; type: functional, organism-based; summary of the method: as §4
Cucumis sativus [23] = experiment: Inhibition of photosynthetic electron transport rate in Cucumis sativa Straight Eight (cucumber) cotyledons assessed as chlorophyll fluorescence at 10 uM at 22 degC measured at 2 to 24 hr post-drug treatment under constant light by fluorometer analysis; type: functional, organism-based
Summary of the method: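 Cotyledon discs (8 mm) were cut from 6-day-old plants. Induced variable chlorophyll fluorescence was read on a pulse-modulated fluorometer before each disc was placed in 1 mL of 0.1% Tween 20, with or without treatment; the solvent control was 0.1% acetone. Discs were kept at 22 °C under continuous light and read again at 2, 4, 8 and 24 h. Each treatment was run in triplicate.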

SMILES	mortality (Coptotermes formosanus [1]) [%]	growth inhibition (GI) (Lemna aequinoctialis [2])	inhibition (Agrostis stolonifera [3])	mortality (Coptotermes formosanus [4]) [%]	inhibition (Lactuca sativa [5])	Activity (Coptotermes formosanus [6]) [mg]	mortality (Coptotermes formosanus [7]) [%]	mortality (Coptotermes formosanus [8]) [%]	inhibition (Agrostis stolonifera [9])	inhibition (Agrostis stolonifera [10])	inhibition (Lactuca sativa [11])	inhibition (Lactuca sativa [12])	inhibition (Lactuca sativa [21])	further results
C=C1COC(=O)[C@@]12C[C@H]1CC[C@@H](OC(=O)/C(C)=C\C)[C@H](C)C1(C)C2 (single isomer, unassigned)	0	inactive	inactive	2.5	inactive	40	2.5	2.5	inactive	inactive	inactive	inactive	–	–
C/C=C(/C)C(=O)O[C@@H]1c2c(C)coc2C[C@@]2(O)CCC[C@H](C)[C@@]12C	1.3	–	inactive	18.8	inactive	16.5	3.8	16.3	inactive	–	inactive	inactive	–	IC50 (Lemna aequinoctialis [13]): 2940 nM; inhibition (Allium cepa [14]): inactive; inhibition (Cucumis sativus [15]): Active; Activity (Cucumis sativus [16]): inactive; inhibition (Allium cepa [17]): inactive; inhibition (Allium cepa [18]): inactive; inhibition (Allium cepa [19]): inactive
CC1=C2C3OC(=O)[C@H]4CCC[C@H](C[C@@H]2OC1=O)[C@]34C (single isomer, unassigned)	–	inactive	inactive	–	inactive	–	–	–	inactive	inactive	inactive	inactive	–	inhibition (Agrostis stolonifera [20]): Active
CC/C=C\C/C=C\C/C=C\CCCCCCCC(=O)O [LINOLENIC ACID]	0	–	inactive	6.3	inactive	44.2	0	5	inactive	inactive	inactive	inactive	inactive	inhibition (Agrostis stolonifera [20]): inactive; growth inhibition (GI) (Colletotrichum fragariae): inactive; Activity (Colletotrichum acutatum): 2.9 mm; growth inhibition (GI) [22]: inactive
Cc1coc2c1[C@@H]1OC(=O)[C@H]3CCC[C@H](C2)[C@@]31C	1.3	inactive	–	8.8	inactive	43.1	1.3	3.8	inactive	–	inactive	inactive	inactive	inhibition (Allium cepa [14]): inactive; inhibition (Cucumis sativus [15]): inactive; Activity (Cucumis sativus [16]): inactive; inhibition (Allium cepa [17]): inactive; inhibition (Allium cepa [18]): inactive; inhibition (Allium cepa [19]): inactive
CCNc1nc(Cl)nc(NC(C)C)n1	–	–	–	–	–	–	–	–	–	–	–	–	–	inhibition (Cucumis sativus [23]): inactive
CCCCC/C=C\C/C=C\CCCCCCCC(=O)O [LINOLEIC ACID]	2.5	–	inactive	6.3	inactive	44.6	3.8	5	inactive	inactive	inactive	inactive	inactive	growth inhibition (GI) (Colletotrichum fragariae): inactive; Activity (Colletotrichum acutatum): 2.9 mm; growth inhibition (GI) [22]: inactive
